Molecules are shown by their SMILES. Values without a mark were called inactive.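 How the source made its calls, unless noted: active means growth inhibition above a set limit, 3 SD over mean compound inhibition, in both replicates (cut at about 43% in these data); inconclusive means above the limit in only one replicate; inactive means at or below the limit in both replicates.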

One test can be described thus: Restrictive medium S. cerevisiae growth inhibition, OD615, pilot screen of yeast lifespan reduction project, restrictive growth control (AID 706).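 Further: modified DeaD lifespan yeast strain shifted to restrictive glucose medium.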 The note with it: OD615, 48 h, at 10 µM, active compounds read high. A digest of the protocol:
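Material: engineered S. cerevisiae DeaD strain / Medium: glucose-based CSMM-D restrictive medium / Compound: single dose of 10 µM compound final, 0.25% DMSO / Timing: 4 h pre-incubation, 48 h exposure at 30 °C / Technique: OD615 absorbance reading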
As for `COCCCNC(=O)c1ccc(CS(=O)(=O)c2ccc(OC)cc2)o1`, the growth inhibition was -24.6%.

On to `O=C(c1ccc(CSCc2ccccc2F)o1)N1CCN(c2ccc(N3CCOCC3)nn2)CC1`, for which the growth inhibition is 17.4%.

As to `COCCOC(=O)c1[nH]c2c(c1C)C(=O)CC(c1ccco1)C2` (stereo not given), the growth inhibition was -15.1%.

In the case of `CCOC(=O)CSc1nnc(Cn2c(=O)sc3ccccc32)n1C`, the growth inhibition was 7.89%.

As for `CCCC(=O)C1=C(N(C)c2ccccc2)CC(C)(C)C(C(=O)OC)C1=O` (stereo not given), the growth inhibition was -2.86%.

In the case of `CC1(C)CC(=O)N(CC(=O)NCc2ccccc2)c2ccccc2S1(=O)=O`, the growth inhibition was 6.21%.

In the case of `CCOc1cc(C2NC(=O)NC(O)(C(F)(F)F)C2C(=O)c2ccccc2)ccc1OC` (stereo not given), the growth inhibition is 19.4%.

Take `Cn1c(C(=O)NCCN2CCN(c3ccccc3F)CC2)cc2c(=O)n(C)c3ccccc3c21`: the growth inhibition is -2.32%.

In the case of `Cc1cc2ccccc2n1CCNC(=O)C1CC1`, the growth inhibition was 1.02%.

On to `Cc1cccc(NC(=O)CS(=O)(=O)c2cn(C)c3ccccc23)c1`, for which the growth inhibition is -12%.

Take `COc1nnc(-c2ccc(C)c(S(=O)(=O)NCCO)c2)c2ccccc12`: the growth inhibition was 10%.

Turning to `COc1ccc(-c2cnc(SCC(=O)Nc3ccc4c(c3)OCO4)n2Cc2ccco2)cc1`, the growth inhibition was 10.1%.

As to `Cn1cnc2cc(NC(=O)c3ccc(Cl)cc3)ccc21`, the growth inhibition is 7.51%.

Consider `CC1CCc2nn(CC(=O)Nc3ccc(F)cc3F)cc2C1` (stereo not given), for which the growth inhibition was -12.2%.

Turning to `Cc1ccc(-c2noc(CN3CCN(c4ccccc4F)CC3)n2)cc1`, the growth inhibition is -1.21%.

For `Cc1ccc(NC(=O)c2cc(-c3ccc(C)o3)nc3ccccc23)nc1`, the growth inhibition is -2.09%.

Take `Cc1nnc(N2C(=O)C(O)=C(C(=O)c3ccco3)C2c2ccc(F)cc2)s1` (stereo not given): the growth inhibition is -28.6%.

As to `COc1ccccc1N(CC(=O)Nc1cccnc1)S(C)(=O)=O`, the growth inhibition was 13.5%.

`CCCc1cc(C(=O)Nc2ccccc2SC)no1`: the growth inhibition is -21.2%.

`O=C(CSc1nc2c(c(=O)n1-c1ccc(F)cc1)SCC2)NCC1CCCO1` (stereo not given): the growth inhibition is -16.6%.

With `COc1ccc(-c2nc(C)c(C(C)=O)n2O)cc1OC`, the growth inhibition is 6.06%.

Turning to `C=CCOC(=O)COc1ccc2c(C)c(C)c(=O)oc2c1C`, the growth inhibition was -15.6%.

Consider `CN(C)CCCNC(=O)CCC1CCCCC1`, for which the growth inhibition was -3.73%.

For the compound `CC(C)(O)C#Cc1ccc(C(=O)N2CCN(C(=O)c3ccco3)CC2)cc1`, the growth inhibition is -11.2%.

Regarding `Nc1cccc2c1C(=O)N(c1ccccc1)C2=O`, the growth inhibition was -8.73%.

`COc1ccc(N2CCN(CCNC(=O)CCS(=O)(=O)c3cccc4nsnc34)CC2)cc1`: the growth inhibition is 4.11%.

With `CCOC(=O)CCc1c(C)nc2cc(-c3ccc(F)cc3)[nH]n2c1=O`, the growth inhibition is -4.2%.

As to `O=C1CC(c2cccnc2)c2cc3c(cc2N1)OCO3` (stereo not given), the growth inhibition is 1.1%.

With `COc1ccccc1CNC(=O)C1CCCN(S(=O)(=O)c2cccc3cccnc23)C1` (stereo not given), the growth inhibition is -12.7%.

As for `Oc1c(C(c2ccccc2)N2CCc3ccccc3C2)sc2ncnn12` (stereo not given), the growth inhibition was 8.2%.

On to `O=C(NCCc1c[nH]c2ccccc12)c1cnc2n(c1=O)CCS2`, for which the growth inhibition was 2.1%.

Turning to `CC(NC(=O)c1cc2c(=O)n(C)c3ccccc3c2n1C)c1ccc2c(c1)OCCO2` (stereo not given), the growth inhibition was -1.51%.

Regarding `CCOC(=O)c1ccc(-n2c(C)nc3c(cnn3-c3ccccc3C)c2=O)cc1`, the growth inhibition is 2.89%.

For the compound `COc1ccc(CCNC(=O)CSc2nnnn2-c2ccccc2OC)cc1OC`, the growth inhibition is 2.95%.

Consider `CCCSc1nnc(N2C(=O)CC(c3ccsc3)C3=C2CCCC3=O)s1` (stereo not given), for which the growth inhibition is -7.41%.

Turning to `COC(=O)Cn1c(=O)c2c(nc3n2CC(C)CN3c2ccc(C)c(C)c2)n(C)c1=O` (stereo not given), the growth inhibition was 0.135%.

Take `O=C(Nc1cccnc1)Nc1ccccn1`: the growth inhibition is -0.12%.

For the compound `CCn1cc(C(=O)NCc2ccccc2OC)c(=O)c2cc(S(=O)(=O)N(C)C)ccc21`, the growth inhibition is -17.1%.

As for `CC1CCN(c2oc(-c3ccccc3F)nc2C#N)CC1`, the growth inhibition was -13.1%.

For the compound `Clc1ccc(Nc2ncnc3c2cnn3-c2ccccc2)cc1`, the growth inhibition is -13.1%.

The next test can be described thus: viability gain of MRP-1-high H69AR cells under doxorubicin, pilot screen, MRP-1 activator project, CellTiter-Glo, duplicate (AID 807;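 active means viability increase at or above a cutoff of the median across tested compounds plus 3 SD, cut at about 8.5% in these data, passing the limit was not always enough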;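 further: compound pretreatment 18-22 h then 72 h combined with doxorubicin; 0% = doxorubicin alone and 100% = vehicle without doxorubicin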). The note with it: H69AR viability with doxorubicin, CellTiter-Glo luminescence; at 10 µM; active compounds read high. For orientation: In ATP-based viability assays light output follows the ATP content of the culture.
In the case of `COCCCNC(=O)c1ccc(CS(=O)(=O)c2ccc(OC)cc2)o1`, the viability increase was -1.48%.

`O=C(c1ccc(CSCc2ccccc2F)o1)N1CCN(c2ccc(N3CCOCC3)nn2)CC1`: the viability increase was -4.06%.

Regarding `COCCOC(=O)c1[nH]c2c(c1C)C(=O)CC(c1ccco1)C2` (stereo not given), the viability increase was -4.07%.

For the compound `CCOC(=O)CSc1nnc(Cn2c(=O)sc3ccccc32)n1C`, the viability increase was 1.76%.

Turning to `CCCC(=O)C1=C(N(C)c2ccccc2)CC(C)(C)C(C(=O)OC)C1=O` (stereo not given), the viability increase was -3.32%.

Consider `CC1(C)CC(=O)N(CC(=O)NCc2ccccc2)c2ccccc2S1(=O)=O`, for which the viability increase was -1.93%.

Take `CCOc1cc(C2NC(=O)NC(O)(C(F)(F)F)C2C(=O)c2ccccc2)ccc1OC` (stereo not given): the viability increase is -0.8%.

`Cn1c(C(=O)NCCN2CCN(c3ccccc3F)CC2)cc2c(=O)n(C)c3ccccc3c21`: the viability increase was -2.38%.

Take `Cc1cc2ccccc2n1CCNC(=O)C1CC1`: the viability increase is -0.53%.

As to `Cc1cccc(NC(=O)CS(=O)(=O)c2cn(C)c3ccccc23)c1`, the viability increase is -3.05%.

With `COc1nnc(-c2ccc(C)c(S(=O)(=O)NCCO)c2)c2ccccc12`, the viability increase is -1.67%.

For the compound `COc1ccc(-c2cnc(SCC(=O)Nc3ccc4c(c3)OCO4)n2Cc2ccco2)cc1`, the viability increase is -3.05%.

With `Cn1cnc2cc(NC(=O)c3ccc(Cl)cc3)ccc21`, the viability increase is 0.08%.

Turning to `CC1CCc2nn(CC(=O)Nc3ccc(F)cc3F)cc2C1` (stereo not given), the viability increase was 1.3%.

Take `Cc1ccc(-c2noc(CN3CCN(c4ccccc4F)CC3)n2)cc1`: the viability increase was -2.06%.

With `Cc1ccc(NC(=O)c2cc(-c3ccc(C)o3)nc3ccccc23)nc1`, the viability increase was -4.08%.

`Cc1nnc(N2C(=O)C(O)=C(C(=O)c3ccco3)C2c2ccc(F)cc2)s1` (stereo not given): the viability increase is -1.63%.

On to `COc1ccccc1N(CC(=O)Nc1cccnc1)S(C)(=O)=O`, for which the viability increase was -1.31%.

For `CCCc1cc(C(=O)Nc2ccccc2SC)no1`, the viability increase was -3.07%.

Regarding `O=C(CSc1nc2c(c(=O)n1-c1ccc(F)cc1)SCC2)NCC1CCCO1` (stereo not given), the viability increase is -3.46%.

As for `COc1ccc(-c2nc(C)c(C(C)=O)n2O)cc1OC`, the viability increase is -1.91%.

Consider `C=CCOC(=O)COc1ccc2c(C)c(C)c(=O)oc2c1C`, for which the viability increase was 2.23%.

On to `CN(C)CCCNC(=O)CCC1CCCCC1`, for which the viability increase is 0.26%.

As to `CC(C)(O)C#Cc1ccc(C(=O)N2CCN(C(=O)c3ccco3)CC2)cc1`, the viability increase was -0.62%.

Regarding `Nc1cccc2c1C(=O)N(c1ccccc1)C2=O`, the viability increase was -2.17%.

Take `COc1ccc(N2CCN(CCNC(=O)CCS(=O)(=O)c3cccc4nsnc34)CC2)cc1`: the viability increase is -1.51%.

As for `CCOC(=O)CCc1c(C)nc2cc(-c3ccc(F)cc3)[nH]n2c1=O`, the viability increase was -1.53%.

With `O=C1CC(c2cccnc2)c2cc3c(cc2N1)OCO3` (stereo not given), the viability increase is -1.75%.

Regarding `COc1ccccc1CNC(=O)C1CCCN(S(=O)(=O)c2cccc3cccnc23)C1` (stereo not given), the viability increase is -3.42%.

Consider `Oc1c(C(c2ccccc2)N2CCc3ccccc3C2)sc2ncnn12` (stereo not given), for which the viability increase is 3.99%.

In the case of `O=C(NCCc1c[nH]c2ccccc12)c1cnc2n(c1=O)CCS2`, the viability increase was -3.94%.

Consider `CC(NC(=O)c1cc2c(=O)n(C)c3ccccc3c2n1C)c1ccc2c(c1)OCCO2` (stereo not given), for which the viability increase was -4.19%.

For the compound `CCOC(=O)c1ccc(-n2c(C)nc3c(cnn3-c3ccccc3C)c2=O)cc1`, the viability increase is -0.28%.

Take `COc1ccc(CCNC(=O)CSc2nnnn2-c2ccccc2OC)cc1OC`: the viability increase was -2.14%.

`CCCSc1nnc(N2C(=O)CC(c3ccsc3)C3=C2CCCC3=O)s1` (stereo not given): the viability increase is -0.83%.

Consider `COC(=O)Cn1c(=O)c2c(nc3n2CC(C)CN3c2ccc(C)c(C)c2)n(C)c1=O` (stereo not given), for which the viability increase was -0.75%.

`O=C(Nc1cccnc1)Nc1ccccn1`: the viability increase was -0.73%.

Turning to `CCn1cc(C(=O)NCc2ccccc2OC)c(=O)c2cc(S(=O)(=O)N(C)C)ccc21`, the viability increase was -5.34%.

Turning to `CC1CCN(c2oc(-c3ccccc3F)nc2C#N)CC1`, the viability increase was 0.34%.

As for `Clc1ccc(Nc2ncnc3c2cnn3-c2ccccc2)cc1`, the viability increase was -2.81%.

The values above are taken from PubChem BioAssay.
